# RGS4 inh: inhibitors of human RGS4. AID 463165. P49798. B-score at 10 µM. HEK293 M3R/RGS4 inducible, Fluo-4 calcium flux; hits give high values; triggered by carbachol at its EC20. 310,000 compounds, 0.45% hits;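 active = B-score, a plate-corrected calcium signal, over three deviations above library mean, with baseline fluorescence within five deviations of library mean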;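 note: RGS4 expression induced by doxycycline in cells with stable M3 receptor; B-score is computed from the integrated fluorescence ratio over baseline after carbachol; higher B-score means a larger calcium signal and so more RGS4 inhibition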
# Target sequence (P49798 whole entry, looked up): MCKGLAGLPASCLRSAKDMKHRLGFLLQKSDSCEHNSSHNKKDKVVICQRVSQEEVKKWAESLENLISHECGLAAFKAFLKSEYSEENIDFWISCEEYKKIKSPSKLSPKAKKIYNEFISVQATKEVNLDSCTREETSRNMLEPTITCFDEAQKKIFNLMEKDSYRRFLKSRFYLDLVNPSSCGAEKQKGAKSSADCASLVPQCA
# MrgX1 antag: antagonists of human MrgX1 receptor; MRGX1-HEK293 calcium flux, Fluo-4, BAM8-22 antagonism; hits give low values; B-score at 10 µM; 310,000 compounds, 1.3% hits;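 active = calcium-response B-score plate-corrected more than 3 library SD below zero, starting fluorescence within 5 deviations, no agonist response on first addition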;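 note: peak minus trough fluorescence over baseline after final BAM8-22 challenge near maximal dose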
# Target sequence (Q96LB2 whole entry, looked up): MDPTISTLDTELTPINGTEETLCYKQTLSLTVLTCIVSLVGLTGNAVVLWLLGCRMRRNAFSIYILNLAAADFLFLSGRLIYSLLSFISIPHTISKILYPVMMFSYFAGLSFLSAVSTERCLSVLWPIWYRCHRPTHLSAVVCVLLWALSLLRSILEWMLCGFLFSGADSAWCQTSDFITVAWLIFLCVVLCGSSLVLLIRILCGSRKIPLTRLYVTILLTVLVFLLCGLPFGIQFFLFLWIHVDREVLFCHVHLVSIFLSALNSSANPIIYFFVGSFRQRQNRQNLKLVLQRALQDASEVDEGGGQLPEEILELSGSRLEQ
# RGS4 act: RGS4 potentiation or activation. HEK293 M3R/inducible RGS4, carbachol calcium flux Fluo4; hits give low values. B-score at 10 µM. 310,000 compounds, 0.92% hits;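 active = B-score of the integrated calcium signal more than 4 SD below the library mean, with starting fluorescence not abnormally high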;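 note: negative B-score means reduced calcium response which marks RGS4 activation or potentiation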
#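 Assay system: Inducible-RGS4 HEK293 cells carrying M3 receptor | Schedule: Compound preincubation 20 min at room temperature before agonist | Signal: Kinetic calcium fluorescence imaging with Fluo4-AM dye, 2 µM | Read-out basis: B score from integrated fluorescence ratio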
# MrgX1 PAM: allosterically activates human MrgX1 receptor signaling; B-score at 10 µM; Q96LB2; MrgX1-HEK293, Fluo-4 calcium flux, FDSS; hits give high values; 310,000 compounds, 0.63% hits;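 active = plate-corrected calcium response at least 3 library SD above typical, normal starting fluorescence, not activating the receptor alone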;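 note: compound read alongside a low EC10 to EC30 dose of BAM8-22 agonist; peak minus trough fluorescence over baseline measured at the second addition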
# MrgX1 agonist: agonists of human MrgX1 receptor. 310,000 compounds, 0.44% hits. B-score at 10 µM. AID 588627. MrgX1-HEK293 cells, Fluo-4 calcium fluorescence, agonist mode; hits give high values. Q96LB2;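 active = calcium response B-score plate-corrected fluorescence ratio at least 3 library SD, with starting fluorescence B-score inside 5 SD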
#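 times = overnight plating, then 30 min 37 °C plus 30 min room-temperature dye loading | assay system = stable human MrgX1 HEK293 cell line | input = fifteen thousand cells per well | signal = kinetic calcium dye fluorescence, Fluo-4 NW | dosing = compound delivered in addition one of three | read-out = B-scored fluorescence response ratio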
# An asterisk follows results filed as active; i = inactive; . = no result shown. In the library only some 3.5% were active in any assay of this set; here they are far more common.
SMILES,RGS4 inh,MrgX1 antag,RGS4 act,MrgX1 PAM,MrgX1 agonist
C/C(=N\O)c1ccccc1C(=O)O,i,-6.2*,i,i,i
O=C(Cn1cnc2cc(Cl)ccc2c1=O)Nc1ccc2c(c1)OCO2,i,i,i,i,i
NC(=O)c1ncn([C@@H]2O[C@H](CO)[C@@H](O)[C@H]2O)c1O,i,-9*,i,i,i
Cc1ccccc1C(=O)NNC(=O)c1cccn1C,i,i,i,i,i
COc1ccccc1NC(=O)/C(C#N)=C/c1ccncc1,i,i,i,i,i
COc1cc(/C=C2\SC(=S)N(Nc3ncc(C(F)(F)F)cc3Cl)C2=O)ccc1O,i,i,i,17*,i
O=C(NNC(=O)c1cc(Cl)ccc1O)c1cccc(S(=O)(=O)N2CCOCC2)c1,i,-4.8*,i,i,i
Cc1ccc(C(NC(=O)N2CCCC2)C(Cl)Cl)cc1F (configuration not stated),i,-4.8*,i,i,i
O=C(O)CCc1ccc(-c2ccccc2)n1CC(=O)O,i,i,i,i,i
CCn1cc(C(=O)N2CCc3ccccc32)c(=O)c2cc(S(=O)(=O)N(C)C3CCCCC3)ccc21,i,i,i,i,i
Cc1cc(NC(=O)CSc2nnc(N)s2)c([N+](=O)[O-])cc1C,i,-7*,i,i,i
COc1cc(NC(=O)CCc2nnc3ccc(N4CCCCC4)nn23)cc(OC)c1OC,i,i,i,i,i
O=C(NC1CCCN(Cc2ccc(Cl)cc2)C1)c1ccnc(Cl)c1 (configuration not stated),i,i,i,i,i
CCCCCNCC(=O)Nc1cccc(C(=O)Nc2cccc(C(F)(F)F)c2)c1,i,-7*,i,i,i
Cc1c(N=Cc2c(O)n(C)c(=O)c3ccccc23)c(=O)n(-c2ccccc2)n1C,i,i,-7.2*,i,i
CC(=O)Nc1cccc(NC(=O)c2cc(-c3cccnc3)nc3ccc(Br)cc23)c1,i,i,i,i,i
COc1ccc(Oc2nc(Oc3ccc(OC)cc3)nc(Oc3ccc(OC)cc3)n2)cc1,i,-6.5*,i,i,i
Cc1ccc(C2C(C#N)=C(N)Oc3n[nH]c(-c4ccccc4)c32)o1 (configuration not stated),i,i,i,i,50*
Cc1ccc(OCC(=O)NCCCNC(=O)c2ccco2)cc1,i,i,i,i,i
COc1cc(C2C(C#N)=C(N)OC3=C2C(=O)CC(C)(C)C3)c([N+](=O)[O-])cc1OC (configuration not stated),i,i,i,i,29*
Cc1nc2ccccn2c1C(=O)N/N=C/c1ccccc1,i,i,i,i,i
O=C(O)c1cccc(-c2ccc(/C=C3/SC(=Nc4ccccc4)N(Cc4cccnc4)C3=O)o2)c1,i,-5.1*,i,i,i
CS(=O)(=O)c1nsc2nc(=O)c(/C=C3\C=Nc4ccccc43)c(N)n12,i,i,i,i,i
O=C(Nc1ccccc1-c1ccccc1)NC1CC2CCCC(C1)N2Cc1ccc(F)cc1 (configuration not stated),i,i,-10*,i,i
CCCN1C=CC(=C/C=C(\C#N)C(=O)OCC)C=C1,i,i,i,i,i
SMILES,RGS4 inh,MrgX1 antag,RGS4 act,MrgX1 PAM,MrgX1 agonist
O=C(O)CCCCCN1C(=O)/C(=C\c2ccncc2)SC1=S,i,i,i,i,34*
C/C(=N\O)C(C)(C)Nc1ccc(Cl)cc1,i,i,i,i,44*
COc1ccccc1OC(C)C(=O)Nc1ccc(S(=O)(=O)N2CCN(C)CC2)cc1 (configuration not stated),i,i,i,i,i
Cc1cccc(C(=O)OC(C)C(=O)Nc2ccc(S(=O)(=O)N3CCCC3)cc2)c1O (configuration not stated),i,i,-7.3*,i,i
CCC(C)N(C(=O)COc1ccccc1C(=O)NCc1ccccc1)C1CCS(=O)(=O)C1 (configuration not stated),i,-6.2*,i,i,i
CCOC(=O)c1c(-c2ccccc2)csc1NC(=O)c1cc(S(=O)(=O)N2CCOCC2)ccc1C,i,i,i,i,i
COC(=O)C(Cc1ccc(O)cc1)NC(=O)CCOc1ccc(OC)cc1 (configuration not stated),i,i,i,i,i
COC(=O)C(C)Oc1ccc(=O)[nH]n1 (configuration not stated),i,i,i,i,i
O=S(Cc1cc(Sc2ccccc2)nc(-c2ccccc2)n1)c1ccccc1 (configuration not stated),i,i,i,10*,i
O=C1/C(=C\c2cc(Cl)c(O)c(Cl)c2)SC(=S)N1Cc1ccccc1,i,i,i,i,i
CCCn1c(=O)c(C(=O)NNC(=O)c2ccc(Cl)cc2Cl)c(O)c2ccccc21,i,i,i,i,38*
COc1cccc(N2CCN(c3ncnc4c3cnn4-c3ccc(C)cc3C)CC2)c1,i,i,-7*,i,i
CCCN(C(=O)CCOc1ccc(C(C)(C)C)cc1)c1c(N)n(Cc2ccccc2)c(=O)[nH]c1=O,i,i,i,i,i
O=c1c2cc(F)ccc2[nH]c(=S)n1CCCN1CCOCC1,i,i,i,i,i
Cc1cccc(OCCOc2ccc(/C=N/NC(=O)Cc3nnc(N)s3)cc2)c1,.,i,.,i,i
CC1CCCCN1CCNC(=O)c1ccc2c(c1)N(Cc1cccc(Cl)c1)C(=O)c1ccccc1S2=O (configuration not stated),i,i,-8.2*,i,i
COc1ccccc1OCC(=O)Nc1ccc(NC(=O)COc2ccccc2OC)cc1,i,i,i,i,i
Cc1cc2nc(-c3ccc(SCc4ccc(C#N)cc4)nc3)[nH]c2cc1C,i,-6.1*,i,i,i
O=C1C(=O)N(CCS(=O)(=O)c2ccccc2)c2ccc(F)cc21,i,i,i,i,i
CCn1nc(C)c(/C=N/NC(=O)c2ccc3c(c2)c(C)c(C)n3Cc2ccccc2)c1C,i,i,-8.3*,i,i
O=C(Nc1ccc2cn[nH]c2c1)c1c(Cl)cccc1Cl,i,i,i,i,i
O=C(/C=C/c1ccc(F)cc1)NC(=S)NNC(=O)[C@H]1C[C@@H]1c1ccccc1,i,i,i,i,43*

# Screens from PubChem.
